Results reported in ChEMBL document CHEMBL1671639, “Sitamaquine sensitivity in Leishmania species is not mediated by drug accumulation in acidocalcisomes” (Antimicrob Agents Chemother, 2008).

Legend:
Leishmania donovani [1] = experiment: Drug uptake in Leishmania donovani at 5 uM after 15 mins at 4 degC by liquid scintillation counting; assay type: ADME, organism-based; details: in vivo, 0.25 h
Outline: (§1)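 PBS-washed parasites at 2 × 10^7/ml in HBS (pH 7) were incubated with 5 μM [14C]sitamaquine for 15 min at 28°C or 4°C. Washing was 10 min on ice in PBS or PBS with 100 μM unlabeled sitamaquine, then twice in PBS. Cell-associated radioactivity in 1% Triton X-100 lysates was counted by liquid scintillation and related to Bradford protein.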

Leishmania donovani [2] = experiment: Drug uptake in Leishmania donovani at 5 uM after 15 mins at pH 8 by liquid scintillation counting; assay type: ADME, organism-based; details: in vivo, pH 8, 0.25 h
Outline: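 Parasites were incubated at 28°C with [14C]sitamaquine in HBS adjusted to various pHs, up to pH 8. Cells were chilled, then washed 10 min on ice in PBS with 100 μM sitamaquine and twice in PBS. Uptake was quantified by liquid scintillation counting of Triton X-100 lysates, with Bradford protein. Means of three independent experiments.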

Leishmania infantum = experiment: Antiparasitic activity against Leishmania infantum MHOM/ES/1993/BCN-99 after 3 days by Alamar blue assay; assay type: functional, organism-based; details: MHOM/ES/1993/BCN-99, 72 h
Outline: (§2)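 Promastigotes grown at 28°C in RPMI 1640-modified medium with 20% heat-inactivated FBS and harvested after 48 h of growth. Exposed to increasing sitamaquine concentrations for 72 h at 28°C. Growth read by Alamar Blue fluorescence (excitation 530 nm, emission 585 nm). EC50 taken as the concentration giving 50% growth inhibition. Run three times in duplicate.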

Leishmania donovani [3] = experiment: Drug uptake in Leishmania donovani MHOM/IN/80/DD8 assessed as reduction in fluorescence of LysoTracker Green by Flow cytometry analysis; assay type: ADME, organism-based; details: in vivo
Outline: (§3)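 Promastigotes at 4 × 10^6 cells/ml were loaded with 100 nM LysoTracker Green DND-26 in HBS for 10 min at 28°C. They were then exposed to 1, 10 or 30 μM sitamaquine for 15 min at 28°C, washed and resuspended in PBS. Flow cytometry used 488 nm excitation and 515–545 nm emission after gating out dead cells and debris. Signal expressed as % of untreated.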

Leishmania tropica [4] = experiment: Antiparasitic activity against Leishmania tropica MHOM/SU/60/LCR-L39 after 3 days by Alamar blue assay; assay type: functional, organism-based; details: MHOM/SU/60/LCR-L39, 72 h; outline: as §2
Leishmania tropica [5] = experiment: Drug uptake in Leishmania tropica MHOM/SU/74/SAF-K27 assessed as reduction in fluorescence of LysoTracker Green by Flow cytometry analysis; assay type: ADME, organism-based; details: in vivo; outline: as §3
Leishmania donovani [6] = experiment: Antiparasitic activity against Leishmania donovani MHOM/ET/67/L82 after 3 days by Alamar blue assay; assay type: functional, organism-based; details: MHOM/ET/67/L82, 72 h; outline: as §2
Leishmania donovani [7] = experiment: Drug uptake in Leishmania donovani at 10 uM for 10 mins by flow cytometry in presence of ionophores monensin; assay type: ADME, organism-based; details: in vivo
Leishmania donovani [8] = experiment: Drug uptake in Leishmania donovani at 10 uM for 10 mins by flow cytometry in presence of 20 mM NH4Cl acidic organelles alkalinization inducer; assay type: ADME, organism-based; details: in vivo
Leishmania mexicana = experiment: Antiparasitic activity against Leishmania mexicana M9012 after 3 days by Alamar blue assay; assay type: functional, organism-based; details: M9012, 72 h; outline: as §2
Leishmania braziliensis = experiment: Antiparasitic activity against Leishmania braziliensis MHOM/PE/03/LH2419 after 3 days by Alamar blue assay; assay type: functional, organism-based; details: MHOM/PE/03/LH2419, 72 h; outline: as §2
Leishmania donovani [9] = experiment: Drug uptake in Leishmania donovani at 5 uM after 15 mins at 28 degC by liquid scintillation counting; assay type: ADME, organism-based; details: in vivo, 0.25 h; outline: as §1
Leishmania donovani [10] = experiment: Drug uptake in Leishmania donovani at 10 uM for 10 mins by flow cytometry in presence of nigericin; assay type: ADME, organism-based; details: in vivo
Leishmania donovani [11] = experiment: Drug uptake in Leishmania donovani MHOM/ET/67/L82 assessed as reduction in fluorescence of LysoTracker Green by Flow cytometry analysis; assay type: ADME, organism-based; details: in vivo; outline: as §3
Leishmania sp. = experiment: Antiparasitic activity against promastigotes of Leishmania sp. after 3 days by Alamar blue assay; assay type: functional, organism-based; details: 72 h; outline: as §2
Leishmania tropica [12] = experiment: Drug uptake in Leishmania tropica MHOM/SU/60/LCR-L39 assessed as reduction in fluorescence of LysoTracker Green by Flow cytometry analysis; assay type: ADME, organism-based; details: in vivo; outline: as §3
Leishmania major [13] = experiment: Antiparasitic activity against amastigotes of delta-null mutant Leishmania major AP3 after 3 days by Alamar blue assay; assay type: functional, organism-based; details: AP3, 72 h
Leishmania major [14] = experiment: Antiparasitic activity against wild type amastigotes of Leishmania major AP3-complemented after 3 days by Alamar blue assay; assay type: functional, organism-based; details: 72 h
Leishmania major [15] = experiment: Drug uptake in Leishmania major MHOM/JL/80/Friedlin AP3delta-null mutant at 5 uM for 15 mins by liquid scintillation counting; assay type: ADME, organism-based; details: in vivo, 0.25 h
Outline: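 Promastigotes from 48-h cultures were washed in PBS and resuspended at 2 × 10^7/ml in HEPES-buffered saline, pH 7. They were exposed to 5 μM [14C]sitamaquine for 15 min, chilled on ice, then washed 10 min on ice in PBS with 100 μM unlabelled sitamaquine and twice more in PBS. Pellets were lysed in 1% Triton X-100. Scintillation counts were normalised to Bradford protein.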

Leishmania major [16] = experiment: Drug uptake in AP3-complemented Leishmania major MHOM/JL/80/Friedlin at 5 uM for 15 mins by liquid scintillation counting; assay type: ADME, organism-based; details: in vivo, 0.25 h; outline: as §1
Leishmania donovani [17] = experiment: Drug uptake in 1 mM N-ethylmaleimde pretreated Leishmania donovani at 5 uM after 15 mins by liquid scintillation counting; assay type: ADME, organism-based; details: in vivo, 0.25 h
Outline: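 Parasites were treated with 1 mM NEM for 15 min on ice, then resuspended in fresh HBS. Cells at 2 × 10^7/ml were given 5 μM [14C]sitamaquine for 15 min at 28°C. Washing was 10 min on ice in PBS with 100 μM sitamaquine, then twice in PBS. Lysates in 1% Triton X-100 were read by scintillation counting, with Bradford protein.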

CCN(CC)CCCCCCNc1cc(OC)cc2c(C)ccnc12.Cl.Cl
Drug uptake (Leishmania donovani [1]): Active | Drug uptake (Leishmania donovani [2]): Active | EC50 (Leishmania infantum): 9.5 µM | Drug uptake (Leishmania donovani [3]): Active | EC50 (Leishmania tropica [4]): 9.5 µM | Drug uptake (Leishmania tropica [5]): Active | EC50 (Leishmania donovani [6]): 9.5 µM | Drug uptake (Leishmania donovani [7]): Not Active | Drug uptake (Leishmania donovani [8]): Not Active | EC50 (Leishmania mexicana): 9.5 µM | EC50 (Leishmania braziliensis): 9.5 µM | Drug uptake (Leishmania donovani [9]): Active | Drug uptake (Leishmania donovani [10]): Not Active | Drug uptake (Leishmania donovani [11]): Active | EC50 (Leishmania sp.): 5.7 µM | Drug uptake (Leishmania tropica [12]): Active

CCN(CC)CCCCCCNc1cc(O[14CH3])cc2c(C)ccnc12.Cl.Cl
EC50 (Leishmania major [13]): 3.9 µM | EC50 (Leishmania major [14]): 4.3 µM | Drug uptake (Leishmania major [15]): Not Active | Drug uptake (Leishmania major [16]): Active | Drug uptake (Leishmania donovani [17]): Active
